Results from PMC9099118 (Clinical and Translational Science, 2022).

Assays:
[1] = assay type: in vivo, human
Procedure, shortened: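 Open-label single-dose study in 12 healthy volunteers. Each inhaled 1 mg test compound, with 99mTc surface-associated with the powder and blended with lactose, from a capsule dry-powder inhaler (60 L/min at 4 kPa). 81mKr ventilation and 57Co transmission scans were taken before dosing. Counts were corrected for decay, background and attenuation. Lung deposition was expressed as % of emitted dose (sum of lung, oropharynx, mouthwash, stomach and exhalation filter counts). Device and capsule residue was expressed as % of loaded dose. PI (outer/inner ratio) and sC/P were normalized to 81mKr.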

JAK1 = conditions: cited from earlier work
rat model of asthma = conditions: inhalation dosing; cited from earlier work

CN(CCC#N)C1CCN(C(=O)Cn2cc(NC(=O)c3cnn4cccnc34)c(-c3cc(Cl)ccc3OC(F)F)n2)CC1 [GDC‐0214]
mean emitted dose ([1]; capsule emptying, of loaded dose, 1 mg capsule): approximately 81% | calculated mean dose deposited in the lungs ([1]; from a single capsule (1 mg)): approximately 0.41 mg | Regional airway deposition ratio, PI (penetration index) ([1]; normalized for 81mKr gas distribution, mean (CV%), listed as radiolabeled GDC‐0214): 0.76 (30.47%) | % Emitted dose, Exhaled ([1]; single inhaled 1 mg radiolabeled dose, after the breath-hold, mean): 0.74% | plasma protein binding-corrected cellular 50% inhibitory concentration of JAK1 (JAK1): 97,000 pg/mL | eosinophil recruitment (rat model of asthma): suppressed
